Test [1] concerns Punta Toro virus. The experiment in a line: Antiviral activity against 500 PFU Punta Toro virus Adames infected C57BL/6 mouse assessed as mean viral titer per 0.1 mL of serum at 75 mg/kg, po twice daily administered 4 hrs before viral challenge measured on day 4 of viral infection. It counts as functional. Put shortly:
(§1)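 Mice were infected subcutaneously with PTV and dosed by oral gavage twice daily; 5 per group (10 placebo) were killed on day 3 or 4. Liver homogenate or serum was serially diluted onto triplicate LLC-MK2 monolayers, and CPE was read 6–8 days later. 50% endpoints gave log10 CCID50 per 0.1 g liver or 0.1 ml serum. Detection range was 2.8–9.5; undetectable samples were assigned <2.8.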

Test [2] has as its system Pichinde virus. The experiment in a line: Antiviral activity against Pichinde virus An 4763 infected Syrian golden hamster assessed as mean viral titer per 0.1 mL of serum at 30 mg/kg, po twice daily for 7 days administered 4 hrs before viral-challenge measured on day 7 of viral infection. It counts as functional.
Test [3] relates to Punta Toro virus. The experiment in a line: Antiviral activity against 5000 PFU Punta Toro virus Adames infected C57BL/6 mouse assessed as survival at 10 mg/kg, po twice daily for 5 days administered 24 hrs post viral challenge. It counts as functional. Summed up: (§2)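 PTV was inoculated subcutaneously into mice in groups of 15 (25–30 placebo). Dosing was by oral gavage twice daily for 5–7 days, with T-705 suspended in 0.4% CMC and ribavirin in saline. Remaining animals were observed 21–28 days for survival and day of death. Test doses had first been checked for tolerance in uninfected animals.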

Test [4] concerns Punta Toro virus. The experiment in a line: Antiviral activity against Punta Toro virus Adames infected Syrian golden hamster assessed as mean viral titer per 0.1 mL of serum at 60 mg/kg, po twice daily administered 4 hrs before viral challenge measured on day 4 of viral infection. It counts as functional.
The subject of test [5] is Punta Toro virus. The experiment in a line: Antiviral activity against 500 PFU Punta Toro virus Adames infected C57BL/6 mouse assessed as animals with detectable virus level in serum at 200 mg/kg, po twice daily administered 4 hrs before viral challenge measured on day 4 of viral infection. The format is functional. Summed up:
(§3)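 T-705 was suspended in 0.4% carboxymethylcellulose and given by oral gavage twice daily. Mice were infected subcutaneously with PTV. Five mice per group (10 placebo) were sacrificed on day 3 or 4. Liver homogenate or serum was serially diluted onto triplicate LLC-MK2 monolayers, and CPE was read at 6–8 days. The detection limit was 2.8 log10 CCID50 per 0.1 g liver or 0.1 ml serum.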

The test system of test [6] is Punta Toro virus. The experiment in a line: Antiviral activity against 500 PFU Punta Toro virus Adames infected C57BL/6 mouse assessed as animals with detectable virus level in liver at 75 mg/kg, po twice daily administered 4 hrs before viral challenge measured on day 4 of viral infection. The format is functional. Summed up: as §3
The test system of test [7] is Punta Toro virus. The test can be described thus: Antiviral activity against Punta Toro virus Adames infected Syrian golden hamster assessed as mean day of death at 15 mg/kg, po twice daily for 6 days administered 4 hrs before viral challenge. The format is functional.
The subject of test [8] is Punta Toro virus. The experiment in a line: Antiviral activity against 500 PFU Punta Toro virus Adames infected C57BL/6 mouse assessed as mean viral titer per 0.1 mL of serum at 5 mg/kg, po twice daily administered 4 hrs before viral challenge measured on day 3 of viral infection. The format is functional. Summed up:
as §1

For test [9], the system named is Pichinde virus. The test can be described thus: Antiviral activity against Pichinde virus An 4763 infected Syrian golden hamster assessed as animals with detectable virus level in serum at 30 mg/kg, po twice daily for 7 days administered 4 hrs before viral-challenge measured on day 7 of viral infection. The format is functional.
In test [10] the test system is Punta Toro virus. The test can be described thus: Antiviral activity against 500 PFU Punta Toro virus Adames infected C57BL/6 mouse assessed as mean day of death at 50 mg/kg, po twice daily for 5 days administered 4 hrs before viral challenge. The format is functional. Put shortly:
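Groups of 15 mice (25–30 placebo) were inoculated subcutaneously with PTV. Drug in 0.4% carboxymethylcellulose was given by oral gavage twice daily.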

Test [11] has as its system Punta Toro virus. The test can be described thus: Antiviral activity against 500 PFU Punta Toro virus Adames infected C57BL/6 mouse assessed as survival at 75 mg/kg, po twice daily for 5 days administered 4 hrs before viral challenge. Also on record: dose 75 mg/kg. It counts as functional, organism-based. Put shortly: as §2
Test [12] concerns Punta Toro virus. The experiment in a line: Antiviral activity against 500 PFU Punta Toro virus Adames infected C57BL/6 mouse assessed as animals with detectable virus level in liver at 50 mg/kg, po twice daily administered 4 hrs before viral challenge measured on day 4 of viral infection. It counts as functional. Summed up: as §3
For test [13], the system named is Punta Toro virus. The test can be described thus: Antiviral activity against 500 PFU Punta Toro virus Adames infected C57BL/6 mouse assessed as mean viral titer per 0.1 g of liver at 30 mg/kg, po twice daily administered 4 hrs before viral challenge measured on day 3 of viral infection. The format is functional. Summed up:
as §1

Test [14] relates to Pichinde virus. The experiment in a line: Antiviral activity against Pichinde virus An 4763 infected Syrian golden hamster assessed as mean viral titer per 0.1 g of liver at 30 mg/kg, po twice daily for 7 days administered 4 hrs before viral-challenge measured on day 7 of viral infection. It counts as functional.
The subject of test [15] is Punta Toro virus. The experiment in a line: Antiviral activity against 500 PFU Punta Toro virus Adames infected C57BL/6 mouse assessed as mean viral titer per 0.1 g of liver at 10 mg/kg, po twice daily administered 4 hrs before viral challenge measured on day 3 of viral infection. The format is functional. Summed up:
as §1

Test [16] concerns Pichinde virus. The test can be described thus: Antiviral activity against Pichinde virus An 4763 infected Syrian golden hamster assessed as mean day of death at 30 mg/kg, po twice daily for 7 days administered 4 hrs before viral-challenge. The format is functional.
Test [17] relates to Punta Toro virus. The experiment in a line: Antiviral activity against Punta Toro virus Adames infected Syrian golden hamster assessed as mean viral titer per 0.1 g of liver at 15 mg/kg, po twice daily administered 4 hrs before viral challenge measured on day 4 of viral infection. The format is functional.
The test system of test [18] is Punta Toro virus. The experiment in a line: Antiviral activity against 500 PFU Punta Toro virus Adames infected C57BL/6 mouse assessed as survival at 25 mg/kg, po twice daily for 5 days administered 4 hrs before viral challenge. It counts as functional, organism-based. The arrangement: dose 25 mg/kg. Put shortly:
as §2

Test [19] has as its system Punta Toro virus. The experiment in a line: Antiviral activity against 500 PFU Punta Toro virus Adames infected C57BL/6 mouse assessed as mean serum ALT levels at 30 mg/kg, po twice daily administered 4 hrs before viral challenge measured on day 3 of viral infection. It counts as functional. Put shortly: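 C57BL/6 mice received subcutaneous PTV, then oral gavage twice daily for 5–7 days. T-705 was given in 0.4% CMC and ribavirin in saline. Five mice per group (10 placebo) were killed on day 3 or 4, and serum was collected. ALT activity was measured by kinetic assay. Three sham-infected mice set baselines.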

Test [20] concerns Punta Toro virus. The test can be described thus: Antiviral activity against Punta Toro virus Adames assessed as reduction of 1 log10 unit viral titer yields after 3 to 5 days. The format is functional.
In test [21] the test system is Punta Toro virus. The test can be described thus: Antiviral activity against 500 PFU Punta Toro virus Adames infected C57BL/6 mouse assessed as mean viral titer per 0.1 g of liver at 5 mg/kg, po twice daily administered 4 hrs before viral challenge measured on day 3 of viral infection. The format is functional. Summed up: as §1
Test [22] deals with Punta Toro virus. The experiment in a line: Antiviral activity against 500 PFU Punta Toro virus Adames infected C57BL/6 mouse assessed as mean viral titer per 0.1 mL of serum at 30 mg/kg, po twice daily administered 4 hrs before viral challenge measured on day 3 of viral infection. It counts as functional. Summed up:
as §1

The subject of test [23] is Pichinde virus. The test can be described thus: Antiviral activity against Pichinde virus An 4763 infected Syrian golden hamster assessed as animals with detectable virus level in liver at 15 mg/kg, po twice daily for 7 days administered 4 hrs before viral-challenge measured on day 7 of viral infection. The format is functional.
Test [24] relates to Punta Toro virus. The test can be described thus: Antiviral activity against 500 PFU Punta Toro virus Adames infected C57BL/6 mouse assessed as protection against viral infection at 75 mg/kg, po twice daily for 5 to 7 days. It counts as functional. Put shortly: as §2
For test [25], the system named is Punta Toro virus. The test can be described thus: Antiviral activity against 500 PFU Punta Toro virus Adames infected C57BL/6 mouse assessed as animals with detectable virus level in serum at 75 mg/kg, po twice daily administered 4 hrs before viral challenge measured on day 4 of viral infection. The format is functional. Put shortly: as §3

The source made the active and inactive calls. The rule behind the calls is not given here.

For orientation: EC90 means the point of the concentration-response curve where the effect stands at 90%. As for `NC(=O)c1nc(F)cnc1O` [FAVIPIRAVIR], the log10CCID50 in the test with Punta Toro virus [1] is on record as less than 3.3; with Pichinde virus [2], less than 5.2; in the test on Punta Toro virus [4] it was less than 3.8; in the test on Punta Toro virus [8], 7.2; in the test with Punta Toro virus [13], less than 2.8; in the test on Pichinde virus [14] it was 6.4. For the same molecule, the log10CCID50 in the test with Punta Toro virus [15] is less than 2.8; in the test with Punta Toro virus [17] it was more than 6.9; in the test on Punta Toro virus [21] it was less than 2.8; in the test with Punta Toro virus [22], less than 5.2. The survival at 10 mg/kg with Punta Toro virus [3] came to 40%. Moreover, the Activity with Punta Toro virus [5] is 0%; in the test on Punta Toro virus [6] it was 0%; in the test with Punta Toro virus [7], 5.4 days; with Pichinde virus [9], 80%; with Punta Toro virus [10], more than 21 days; in the test on Punta Toro virus [12] it was 0%. The figures for the Activity in the test on Pichinde virus [16], with Punta Toro virus [19] and in the test on Pichinde virus [23] were 12.5 days, 9 IU/L and 100%, respectively. For the same molecule, the result with Punta Toro virus [11] and in the test with Punta Toro virus [18] was Active. In addition, the EC90 in the test with Punta Toro virus [20] stood at 20 µM.

Take `NC(=O)c1ncn([C@@H]2O[C@H](CO)[C@@H](O)[C@H]2O)n1` [RIBAVIRIN]: the Activity in the test with Punta Toro virus [24] is reported as 100%; in the test with Punta Toro virus [25], 20%.

(Values after ChEMBL document CHEMBL1154414, “In vitro and in vivo activities of T-705 against arenavirus and bunyavirus infections” (Antimicrob Agents Chemother, 2007).)
